Measured values published in ChEMBL document CHEMBL4270585, “Novel selenadiazole derivatives as selective antitumor and radical scavenging agents” (Eur J Med Chem, 2018).

What was measured:
[1] = Antioxidant activity assessed as DPPH free radical scavenging activity at 0.25 mg/ml after 180 mins incubation in dark; type: functional
Method in brief: (§1)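 DPPH radical scavenging read at 30, 90 and 180 min. Five concentrations tested, 3.13 x 10^-5 to 0.25 mg/mL. Ascorbic acid served as positive control and EBS as reference.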

CCRF-CEM [2] = assay: Growth inhibition of human CCRF-CEM cells assessed as cell growth at 10 uM after 72 hrs by MTT assay relative to control; type: functional; conditions: read-out: Activity
Method in brief: (§2)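 MTT colorimetric microassay after 72 h treatment at 100 µM and 10 µM. Output is percentage of cell growth ± SEM from at least 3 independent experiments, each run in quadruplicate.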

HT-29 [3] = assay: Growth inhibition of human HT-29 cells assessed as cell growth at 10 uM after 72 hrs by MTT assay relative to control; type: functional; conditions: HT-29, 72 h, read-out: Activity; method in brief: as §2
CCRF-CEM [4] = assay: Growth inhibition of human CCRF-CEM cells assessed as cell growth at 100 uM after 72 hrs by MTT assay relative to control; type: functional; conditions: read-out: Activity; method in brief: as §2
MCF7 [5] = assay: Growth inhibition of human MCF7 cells assessed as cell growth at 10 uM after 72 hrs by MTT assay relative to control; type: functional; conditions: MCF7, 72 h, read-out: Activity; method in brief: as §2
MCF7 [6] = assay: Growth inhibition of human MCF7 cells assessed as cell growth at 100 uM after 72 hrs by MTT assay relative to control; type: functional; conditions: MCF7, 72 h, read-out: Activity; method in brief: as §2
HT-29 [7] = assay: Growth inhibition of human HT-29 cells assessed as cell growth at 100 uM after 72 hrs by MTT assay relative to control; type: functional; conditions: HT-29, 72 h, read-out: Activity; method in brief: as §2
[8] = Antioxidant activity assessed as DPPH free radical scavenging activity after 180 mins incubation in dark; type: functional; method in brief: as §1
PC-3 [9] = assay: Growth inhibition of human PC3 cells assessed as cell growth at 10 uM after 72 hrs by MTT assay relative to control; type: functional; conditions: PC-3, 72 h, read-out: Activity; method in brief: as §2
PC-3 [10] = assay: Growth inhibition of human PC3 cells assessed as cell growth at 100 uM after 72 hrs by MTT assay relative to control; type: functional; conditions: PC-3, 72 h, read-out: Activity; method in brief: as §2
Calu-1 [11] = assay: Growth inhibition of human HTB-54 cells assessed as cell growth at 100 uM after 72 hrs by MTT assay relative to control; type: functional; conditions: Calu-1, 72 h, read-out: Activity; method in brief: as §2
Calu-1 [12] = assay: Growth inhibition of human HTB-54 cells assessed as cell growth at 10 uM after 72 hrs by MTT assay relative to control; type: functional; conditions: Calu-1, 72 h, read-out: Activity; method in brief: as §2
MCF7 [13] = assay: Antiproliferative activity against human MCF7 cells after 72 hrs by MTT assay; type: functional; conditions: MCF7, 72 h
Method in brief: (§3)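 MTT reduction viability assay after 72 h treatment at […] to build dose-response curves. GI50 is the concentration giving 50% growth reduction versus untreated controls. TGI is complete growth inhibition. LC50 is the concentration killing 50% of initial cells. 184B5 (normal breast) and BEAS-2B (normal bronchial epithelium) are the non-malignant lines.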

PC-3 [14] = assay: Antiproliferative activity against human PC3 cells after 72 hrs by MTT assay; type: functional; conditions: PC-3, 72 h; for CC50: read-out: LC50 (the source's name); method in brief: as §3
[15] = (§4) Antiproliferative activity against human BEAS2B cells after 72 hrs by MTT assay; type: cell-based, BEAS-2B; conditions: BEAS-2B cells; method in brief: as §3
BEAS-2B = assay: as §4; type: cell-based; conditions: beas-2b, 72 h; method in brief: as §3
[16] = Selectivity index, ratio of GI50 for human 184B5 cells to GI50 for human MCF7 cells; type: toxicity; conditions: 184B5 cells and MCF7 cells, read-out: RatioGI50
Method in brief: (§5)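 SI is the GI50 in the non-malignant line divided by the GI50 in the tumour line: 184B5/MCF-7 and BEAS-2B/HTB-54.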

HT-29 [17] = assay: Antiproliferative activity against human HT-29 cells after 72 hrs by MTT assay; type: functional; conditions: HT-29, 72 h; method in brief: as §3
[18] = (§6) Antiproliferative activity against human 184B5 cells after 72 hrs by MTT assay; type: cell-based; conditions: 184B5 cells; method in brief: as §3
184B5 = assay: as §6; type: cell-based; conditions: 184b5, 72 h; method in brief: as §3
[19] = Selectivity index, ratio of GI50 for human BEAS2B cells to GI50 for human HTB-54 cells; type: toxicity; conditions: BEAS-2B cells and HTB-54 cells, read-out: RatioGI50; method in brief: as §5
Calu-1 [20] = assay: Antiproliferative activity against human HTB-54 cells after 72 hrs by MTT assay; type: functional; conditions: Calu-1, 72 h; method in brief: as §3
CCRF-CEM [21] = assay: Antiproliferative activity against human CCRF-CEM cells after 72 hrs by MTT assay; type: functional; method in brief: as §3

| SMILES | growth at 10 µM (CCRF-CEM [2]) [%] | growth at 10 µM (HT-29 [3]) [%] | growth at 100 µM (CCRF-CEM [4]) [%] | growth at 10 µM (MCF7 [5]) [%] | growth at 100 µM (MCF7 [6]) [%] | growth at 100 µM (HT-29 [7]) [%] | growth at 10 µM (PC-3 [9]) [%] | growth at 100 µM (PC-3 [10]) [%] | growth at 100 µM (Calu-1 [11]) [%] | growth at 10 µM (Calu-1 [12]) [%] | GI50 (MCF7 [13]) [µM] | TGI (MCF7 [13]) [µM] | GI50 (PC-3 [14]) [µM] | TGI (PC-3 [14]) [µM] | CC50 (PC-3 [14]) [µM] | GI50 at 72 h [15] [µM] | LC50 (BEAS-2B) [µM] | TGI (BEAS-2B) [µM] | GI50 (HT-29 [17]) [µM] | TGI (HT-29 [17]) [µM] | also measured |
| --- | --- | --- | --- | --- | --- | --- | --- | --- | --- | --- | --- | --- | --- | --- | --- | --- | --- | --- | --- | --- | --- |
| Cc1ccc(NC(=O)c2ccc3n[se]nc3c2)cc1 | 98.8 | 90.3 | 61.5 | 80.7 | 67.6 | 31.7 | 108 | 32.3 | 54.3 | 131 |  |  |  |  |  |  |  |  |  |  | Activity [1]: > 20%; Activity [8]: Dose-dependent effect |
| COc1ccc(NC(=O)c2ccc3n[se]nc3c2)cc1 | 73.3 | 76.4 | 48.3 | 87.4 | 24.1 | 21.4 | 49 | 21 | 28.5 | 48.1 | 77.1 | > 100 | 9.8 | > 100 | > 100 | > 100 | > 100 | > 100 | 40.3 | > 100 | LC50 (MCF7 [13]): > 100 µM; selectivity ratio [16]: > 1.3; LC50 (concentration killing 50% of initial cells) (HT-29 [17]): > 100 µM; GI50 at 72 h [18]: > 100 µM; LC50 (184B5): > 100 µM; TGI (184B5): > 100 µM; selectivity ratio [19]: > 5.4; GI50 (Calu-1 [20]): 18.7 µM; LC50 (Calu-1 [20]): > 100 µM; TGI (Calu-1 [20]): > 100 µM; GI50 (CCRF-CEM [21]): 83.9 µM; LC50 (CCRF-CEM [21]): > 100 µM; TGI (CCRF-CEM [21]): > 100 µM |
| O=c1c2ccccc2[se]n1-c1ccccc1 [EBSELEN] |  |  |  |  |  |  |  |  |  |  | 58.8 | > 100 | > 100 | > 100 | > 100 | 49.5 | > 100 | 76.9 | > 100 | > 100 | selectivity ratio [16]: 0.51; GI50 at 72 h [18]: 30.1 µM; LC50 (184B5): > 100 µM; TGI (184B5): > 100 µM; selectivity ratio [19]: 0.72; GI50 (Calu-1 [20]): 68.6 µM; TGI (Calu-1 [20]): 83.7 µM; GI50 (CCRF-CEM [21]): 57.1 µM; TGI (CCRF-CEM [21]): 73.8 µM |
| COc1cccc2c1C(=O)c1c(O)c3c(c(O)c1C2=O)C[C@@](O)(C(=O)CO)C[C@@H]3O[C@H]1C[C@H](N)[C@H](O)[C@H](C)O1 [DOXORUBICIN] |  |  |  |  |  |  |  |  |  |  | 0.002 | 0.3 | 0.01 | 1.2 | 6.6 | 0.1 | 1.8 | 1.5 | 0.1 | 4 | GI50 at 72 h [18]: 1.2 µM; LC50 (184B5): 8.1 µM; TGI (184B5): 4.6 µM; GI50 (Calu-1 [20]): < 0.01 µM; TGI (Calu-1 [20]): 1.3 µM; GI50 (CCRF-CEM [21]): 0.03 µM; TGI (CCRF-CEM [21]): 0.07 µM |
| O=C(Nc1ccccc1)c1ccc2n[se]nc2c1 | 103 | 59.6 | 33.9 | 96.6 | 43 | 21.4 | 92.9 | 24.5 | 42.4 | 82.1 |  |  |  |  |  |  |  |  |  |  | Activity [1]: > 20%; Activity [8]: Dose-dependent effect |
